Source: ChEMBL document CHEMBL3734675, “Synthesis, antimycobacterial and antibacterial activity of fluoroquinolone derivatives containing an 3-alkoxyimino-4-(cyclopropylanimo)methylpyrrolidine moiety” (2015)
Values after ≈ are worked out from the molar mass of the structure shown.

Experiments:
Type in all cases: functional
Staphylococcus aureus [1] = test: Antibacterial activity against methicillin-resistant Staphylococcus aureus 14-5 after 18 to 24 hrs by two-fold serial dilution method
Procedure, shortened: (§1)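 Agar media, standard twofold serial dilution. MIC is the lowest concentration giving complete inhibition of bacterial growth after incubation at 35 °C for 18–24 h. Ciprofloxacin and levofloxacin were run as comparators.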

[2] = tested on: Staphylococcus epidermidis; test: Antibacterial activity against methicillin-resistant Staphylococcus epidermidis 14-21 after 18 to 24 hrs by two-fold serial dilution method; procedure, shortened: as §1
Staphylococcus aureus [3] = test: Antibacterial activity against methicillin-sensitive Staphylococcus aureus 14-3 after 18 to 24 hrs by two-fold serial dilution method
Procedure, shortened: (§2)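 Twofold serial dilution in agar media against Gram-positive and Gram-negative strains. Plates incubated at 35 °C for 18–24 h. MIC read as the lowest compound concentration giving complete inhibition of bacterial growth.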

Escherichia coli [4] = test: Antibacterial activity against Escherichia coli 14-2 after 18 to 24 hrs by two-fold serial dilution method; procedure, shortened: as §2
Klebsiella pneumoniae [5] = test: Antibacterial activity against Klebsiella pneumoniae 14-4 after 18 to 24 hrs by two-fold serial dilution method; procedure, shortened: as §2
Escherichia coli [6] = test: Antibacterial activity against Escherichia coli 14-1 after 18 to 24 hrs by two-fold serial dilution method; procedure, shortened: as §2
Pseudomonas aeruginosa [7] = test: Antibacterial activity against Pseudomonas aeruginosa 14-16 after 18 to 24 hrs by two-fold serial dilution method; procedure, shortened: as §2
Klebsiella pneumoniae [8] = test: Antibacterial activity against extended-spectrum beta-lactamase producing Klebsiella pneumoniae 14-18 after 18 to 24 hrs by two-fold serial dilution method; procedure, shortened: as §2
Pseudomonas aeruginosa [9] = test: Antibacterial activity against Pseudomonas aeruginosa ATCC 27853 after 18 to 24 hrs by two-fold serial dilution method; procedure, shortened: as §2
Klebsiella pneumoniae [10] = test: Antibacterial activity against Klebsiella pneumoniae 14-3 after 18 to 24 hrs by two-fold serial dilution method; procedure, shortened: as §2
Staphylococcus aureus [11] = test: Antibacterial activity against Staphylococcus aureus CMCC 26003 after 18 to 24 hrs by two-fold serial dilution method; procedure, shortened: as §2
Pseudomonas aeruginosa [12] = test: Antibacterial activity against Pseudomonas aeruginosa 14-14 after 18 to 24 hrs by two-fold serial dilution method; procedure, shortened: as §2
Klebsiella pneumoniae [13] = test: Antibacterial activity against Klebsiella pneumoniae 14-1 after 18 to 24 hrs by two-fold serial dilution method; procedure, shortened: as §2
[14] = tested on: Staphylococcus epidermidis; test: Antibacterial activity against methicillin-resistant Staphylococcus epidermidis 14-37 after 18 to 24 hrs by two-fold serial dilution method; procedure, shortened: as §1
Streptococcus pneumoniae = test: Antibacterial activity against methicillin-resistant Streptococcus pneumoniae ATCC 19615 after 18 to 24 hrs by two-fold serial dilution method; procedure, shortened: as §1
Staphylococcus aureus [15] = test: Antibacterial activity against methicillin-resistant Staphylococcus aureus 14-4 after 18 to 24 hrs by two-fold serial dilution method; procedure, shortened: as §1
[16] = tested on: Staphylococcus epidermidis; test: Antibacterial activity against methicillin-resistant Staphylococcus epidermidis 14-22 after 18 to 24 hrs by two-fold serial dilution method; procedure, shortened: as §1
Escherichia coli [17] = test: Antibacterial activity against extended-spectrum beta-lactamase producing Escherichia coli 14-1 after 18 to 24 hrs by two-fold serial dilution method; procedure, shortened: as §2
Enterococcus faecium [18] = test: Antibacterial activity against Enterococcus faecium 14-2 after 18 to 24 hrs by two-fold serial dilution method; procedure, shortened: as §2
Staphylococcus aureus [19] = test: Antibacterial activity against methicillin-sensitive Staphylococcus aureus 14-1 after 18 to 24 hrs by two-fold serial dilution method; procedure, shortened: as §2
Pseudomonas aeruginosa [20] = test: Antibacterial activity against Pseudomonas aeruginosa 14-9 after 18 to 24 hrs by two-fold serial dilution method; procedure, shortened: as §2
[21] = tested on: Staphylococcus epidermidis; test: Antibacterial activity against methicillin-resistant Staphylococcus epidermidis 14-39 after 18 to 24 hrs by two-fold serial dilution method; procedure, shortened: as §1
Pseudomonas aeruginosa [22] = test: Antibacterial activity against Pseudomonas aeruginosa 14-15 after 18 to 24 hrs by two-fold serial dilution method; procedure, shortened: as §2
[23] = tested on: Staphylococcus epidermidis; test: Antibacterial activity against methicillin-sensitive Staphylococcus epidermidis 14-2 after 18 to 24 hrs by two-fold serial dilution method; procedure, shortened: as §2
Klebsiella pneumoniae [24] = test: Antibacterial activity against extended-spectrum beta-lactamase producing Klebsiella pneumoniae 14-19 after 18 to 24 hrs by two-fold serial dilution method; procedure, shortened: as §2
Enterococcus faecium [25] = test: Antibacterial activity against Enterococcus faecium 14-5 after 18 to 24 hrs by two-fold serial dilution method; procedure, shortened: as §2
Enterococcus faecalis [26] = test: Antibacterial activity against Enterococcus faecalis 14-2 after 18 to 24 hrs by two-fold serial dilution method; procedure, shortened: as §2
Klebsiella pneumoniae [27] = test: Antibacterial activity against extended-spectrum beta-lactamase producing Klebsiella pneumoniae 14-17 after 18 to 24 hrs by two-fold serial dilution method; procedure, shortened: as §2
Escherichia coli [28] = test: Antibacterial activity against Escherichia coli ATCC 25922 after 18 to 24 hrs by two-fold serial dilution method; procedure, shortened: as §2
[29] = tested on: Mycobacterium tuberculosis; test: Antimycobacterial activity against Mycobacterium tuberculosis H37Rv ATCC 27294 incubated for 7 days by microplate Alamar Blue assay; settings: H37Rv ATCC 27294, 168 h
Procedure, shortened: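 Fluorescence read-out. MIC is the lowest concentration that reduces fluorescence by at least 90% relative to the mean of replicate bacterium-only controls. Isoniazid and rifampicin were included as reference drugs.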

Escherichia coli [30] = test: Antibacterial activity against extended-spectrum beta-lactamase producing Escherichia coli 14-2 after 18 to 24 hrs by two-fold serial dilution method; procedure, shortened: as §2
Klebsiella pneumoniae [31] = test: Antibacterial activity against Klebsiella pneumoniae 14-2 after 18 to 24 hrs by two-fold serial dilution method; procedure, shortened: as §2
Staphylococcus aureus [32] = test: Antibacterial activity against methicillin-sensitive Staphylococcus aureus 14-4 after 18 to 24 hrs by two-fold serial dilution method; procedure, shortened: as §2
Enterococcus faecalis [33] = test: Antibacterial activity against Enterococcus faecalis 14-1 after 18 to 24 hrs by two-fold serial dilution method; procedure, shortened: as §2
Enterococcus faecium [34] = test: Antibacterial activity against Enterococcus faecium 14-6 after 18 to 24 hrs by two-fold serial dilution method; procedure, shortened: as §2

Row | Structure (SMILES) | MIC (Staphylococcus aureus [1]) | MIC [2] | MIC (Staphylococcus aureus [3]) | MIC (Escherichia coli [4]) | MIC (Klebsiella pneumoniae [5]) | MIC (Escherichia coli [6]) | MIC (Pseudomonas aeruginosa [7]) | MIC (Klebsiella pneumoniae [8]) | MIC (Pseudomonas aeruginosa [9]) | MIC (Klebsiella pneumoniae [10]) | MIC (Staphylococcus aureus [11]) | MIC (Pseudomonas aeruginosa [12]) | MIC (Klebsiella pneumoniae [13]) | MIC [14] | MIC (Streptococcus pneumoniae) | MIC (Staphylococcus aureus [15]) | MIC [16] | MIC (Escherichia coli [17]) | MIC (Enterococcus faecium [18]) | MIC (Staphylococcus aureus [19]) | further results
1 | CCO/N=C1/CN(c2nc3c(cc2F)c(=O)c(C(=O)O)cn3[C@@H]2C[C@@H]2F)CC1(C)CNC1CC1 (stereo not given in full) | 2 µg/mL (≈ 4.21 µM) | 4 µg/mL (≈ 8.41 µM) | 2 µg/mL (≈ 4.21 µM) | > 128 µg/mL | > 128 µg/mL | > 128 µg/mL | 64 µg/mL (≈ 135 µM) | 128 µg/mL (≈ 269 µM) | 32 µg/mL (≈ 67.3 µM) | 128 µg/mL (≈ 269 µM) | 0.015 µg/mL (≈ 0.0315 µM) | 128 µg/mL (≈ 269 µM) | 64 µg/mL (≈ 135 µM) | 2 µg/mL (≈ 4.21 µM) | 0.25 µg/mL (≈ 0.526 µM) | 4 µg/mL (≈ 8.41 µM) | 4 µg/mL (≈ 8.41 µM) | 32 µg/mL (≈ 67.3 µM) | 4 µg/mL (≈ 8.41 µM) | 1 µg/mL (≈ 2.1 µM) | MIC (Pseudomonas aeruginosa [20]): 32 µg/mL (≈ 67.3 µM); MIC [21]: 4 µg/mL (≈ 8.41 µM); MIC (Pseudomonas aeruginosa [22]): 64 µg/mL (≈ 135 µM); MIC [23]: 16 µg/mL (≈ 33.6 µM); MIC (Klebsiella pneumoniae [24]): 64 µg/mL (≈ 135 µM); MIC (Enterococcus faecium [25]): 2 µg/mL (≈ 4.21 µM); MIC (Enterococcus faecalis [26]): 1 µg/mL (≈ 2.1 µM); MIC (Klebsiella pneumoniae [27]): 64 µg/mL (≈ 135 µM); MIC (Escherichia coli [28]): 2 µg/mL (≈ 4.21 µM); MIC90 [29]: 0.6 µg/mL (≈ 1.26 µM); MIC (Escherichia coli [30]): > 128 µg/mL; MIC (Klebsiella pneumoniae [31]): 128 µg/mL (≈ 269 µM); MIC (Staphylococcus aureus [32]): 1 µg/mL (≈ 2.1 µM); MIC (Enterococcus faecalis [33]): 16 µg/mL (≈ 33.6 µM); MIC (Enterococcus faecium [34]): 4 µg/mL (≈ 8.41 µM)
2 | Nc1nc(-n2cc(C(=O)O)c(=O)c3cc(F)c(N4C/C(=N/OCc5ccccc5)C(CNC5CC5)C4)nc32)c(F)cc1F (stereo not given) | 8 µg/mL (≈ 13.5 µM) | 64 µg/mL (≈ 108 µM) | 32 µg/mL (≈ 53.9 µM) | > 128 µg/mL | > 128 µg/mL | > 128 µg/mL | 128 µg/mL (≈ 216 µM) | > 128 µg/mL | 128 µg/mL (≈ 216 µM) | > 128 µg/mL | 0.015 µg/mL (≈ 0.0253 µM) | 128 µg/mL (≈ 216 µM) | 64 µg/mL (≈ 108 µM) | 128 µg/mL (≈ 216 µM) | 16 µg/mL (≈ 27 µM) | 64 µg/mL (≈ 108 µM) | 128 µg/mL (≈ 216 µM) | 64 µg/mL (≈ 108 µM) | 64 µg/mL (≈ 108 µM) | 16 µg/mL (≈ 27 µM) | MIC (Pseudomonas aeruginosa [20]): 128 µg/mL (≈ 216 µM); MIC [21]: 64 µg/mL (≈ 108 µM); MIC (Pseudomonas aeruginosa [22]): 128 µg/mL (≈ 216 µM); MIC [23]: 128 µg/mL (≈ 216 µM); MIC (Klebsiella pneumoniae [24]): 128 µg/mL (≈ 216 µM); MIC (Enterococcus faecium [25]): 64 µg/mL (≈ 108 µM); MIC (Enterococcus faecalis [26]): 8 µg/mL (≈ 13.5 µM); MIC (Klebsiella pneumoniae [27]): 128 µg/mL (≈ 216 µM); MIC (Escherichia coli [28]): 8 µg/mL (≈ 13.5 µM); MIC90 [29]: > 32 µg/mL; MIC (Escherichia coli [30]): > 128 µg/mL; MIC (Klebsiella pneumoniae [31]): 128 µg/mL (≈ 216 µM); MIC (Staphylococcus aureus [32]): 32 µg/mL (≈ 53.9 µM); MIC (Enterococcus faecalis [33]): 64 µg/mL (≈ 108 µM); MIC (Enterococcus faecium [34]): 128 µg/mL (≈ 216 µM)
3 | O=C(O)c1cn([C@@H]2C[C@@H]2F)c2nc(N3C/C(=N/OCc4ccccc4)C(CNC4CC4)C3)c(F)cc2c1=O (stereo not given in full) | 8 µg/mL (≈ 15.3 µM) | 16 µg/mL (≈ 30.6 µM) | 4 µg/mL (≈ 7.64 µM) | > 128 µg/mL | > 128 µg/mL | > 128 µg/mL | 64 µg/mL (≈ 122 µM) | 64 µg/mL (≈ 122 µM) | 32 µg/mL (≈ 61.1 µM) | 128 µg/mL (≈ 244 µM) | < 0.008 µg/mL | 64 µg/mL (≈ 122 µM) | 128 µg/mL (≈ 244 µM) | 16 µg/mL (≈ 30.6 µM) | 1 µg/mL (≈ 1.91 µM) | 32 µg/mL (≈ 61.1 µM) | 8 µg/mL (≈ 15.3 µM) | 16 µg/mL (≈ 30.6 µM) | 8 µg/mL (≈ 15.3 µM) | 4 µg/mL (≈ 7.64 µM) | MIC (Pseudomonas aeruginosa [20]): 8 µg/mL (≈ 15.3 µM); MIC [21]: 64 µg/mL (≈ 122 µM); MIC (Pseudomonas aeruginosa [22]): 64 µg/mL (≈ 122 µM); MIC [23]: 32 µg/mL (≈ 61.1 µM); MIC (Klebsiella pneumoniae [24]): 128 µg/mL (≈ 244 µM); MIC (Enterococcus faecium [25]): 16 µg/mL (≈ 30.6 µM); MIC (Enterococcus faecalis [26]): 1 µg/mL (≈ 1.91 µM); MIC (Klebsiella pneumoniae [27]): 64 µg/mL (≈ 122 µM); MIC (Escherichia coli [28]): 0.25 µg/mL (≈ 0.478 µM); MIC90 [29]: 2.1 µg/mL (≈ 4.01 µM); MIC (Escherichia coli [30]): > 128 µg/mL; MIC (Klebsiella pneumoniae [31]): 64 µg/mL (≈ 122 µM); MIC (Staphylococcus aureus [32]): 16 µg/mL (≈ 30.6 µM); MIC (Enterococcus faecalis [33]): 64 µg/mL (≈ 122 µM); MIC (Enterococcus faecium [34]): 32 µg/mL (≈ 61.1 µM)
